Results published in ChEMBL document CHEMBL1134797, “Synthesis and structural studies of aza analogues of functionalized amino acids: new anticonvulsant agents” (2001).

Tests used:
Mus musculus [1] = experiment: Evaluated against Maximal electroshock seizure test in mice after ip administration; type: functional
Method in brief: (§1)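 Given intraperitoneally to mice. […] Seizure protection scored in the maximal electroshock test or against subcutaneous pentylenetetrazole (Metrazol). Neurologic toxicity scored on the rotorod.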

Mus musculus [2] = experiment: Evaluated against neurological toxicity determined from the rotarod test in mice after ip administration; type: functional; method in brief: as §1
Mus musculus [3] = experiment: Tested against subcutaneous pentylenetetrazole (Metrazol) seizure test in mice after ip administration; type: functional; method in brief: as §1
[4] = Protective index (TD50/ED50) value of the compound; type: functional
Method in brief: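 Protective index taken as rotorod TD50 divided by maximal electroshock ED50, both in mg/kg and both from dose–effect data at the time of peak effect.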

Rattus norvegicus [5] = experiment: Evaluated against Maximal electroshock seizure test in rat after po administration
Rattus norvegicus [6] = experiment: Evaluated against neurological toxicity determined from the rotarod test in rat after po administration

SMILES	ED50 (Mus musculus [1]) [mg/kg]	TD50 (Mus musculus [2]) [mg/kg]	ED50 (Mus musculus [3]) [mg/kg]	PI [4]	ED50 (Rattus norvegicus [5]) [mg/kg]	TD50 (Rattus norvegicus [6]) [mg/kg]
CC(=O)NN(C(=O)NCc1ccccc1)c1nccs1	22	120	>200	5.4	6.2	> 250
CC(=O)NNC(=O)NCc1ccccc1	> 100	> 160	>300	–	95	> 160
O=C1NC(=O)C(c2ccccc2)(c2ccccc2)N1 [PHENYTOIN]	6.5	43	–	6.6	23	–
CCCC(CCC)C(=O)O [VALPROIC ACID]	290	480	–	1.3	400	–
CC(=O)NN(C(=O)NCc1ccccc1)c1ccccc1	> 30	> 100	>300	–	> 30	> 30
CC(=O)NN(C(=O)NCc1ccccc1)c1ccccn1	> 30	> 100	>100	–	< 30	> 30
CC(=O)NN(C)C(=O)NCc1ccccc1	89	> 500	>300	> 5.6	> 30	> 30
CCC1(c2ccccc2)C(=O)NC(=O)NC1=O [PHENOBARBITAL]	22	69	–	3.1	–	–
CC(=O)NN(C(=O)NCc1ccccc1)c1ncccn1	> 100	> 100	>300	–	~30	> 30
